Results on 1 molecule are retold here after ChEMBL document CHEMBL4396947, “Synthesis and characterization of novel isoform-selective IP6K1 inhibitors” (Bioorg Med Chem Lett, 2019).

pIC50, pKi: −log10 of the molar value.

Data set [1] deals with Ribosomal protein S6 kinase beta-1 (Homo sapiens), P23443 [T412E]. Nature of the data set: Inhibition of recombinant human p70S6K T412E mutant (1 to 421 residues) assessed as residual activity at 10 uM incubated for 40 mins in presence of [gamma-33P]ATP at Km concentration by radiometric assay relative to control.
For data set [2], the target named is Cyclin-dependent kinase 1/cyclin B1 (Homo sapiens) (UniProt P06493+P14635). Briefly: Inhibition of human full length recombinant CDK1/cyclinB assessed as residual activity at 10 uM using Histone H1 as substrate incubated for 40 mins in presence of [gamma-33P]ATP at Km concentration by radiometric assay relative to control. The data set is classed as protein-complex assay.

The species named for data set [3] is Homo sapiens. Nature of the data set: Inhibition of recombinant full length human PI3K p110delta/p85alpha N253S mutant assessed as residual activity at 10 uM incubated for 40 mins in presence of [gamma-33P]ATP at Km concentration by radiometric assay relative to control.
In data set [4] the target is Mitogen-activated protein kinase kinase kinase 5 (Homo sapiens) (UniProt Q99683). Briefly: Inhibition of recombinant human ASK1 (649 to 946 residues) assessed as residual activity at 10 uM using myelin basic protein as substrate incubated for 40 mins in presence of [gamma-33P]ATP at Km concentration by radiometric assay relative to control.
Data set [5] can be described thus: Half life in human microsomes at 1 uM in presence of NADPH. The data set is classed as ADME, Microsome.
The target in data set [6] is Serine/threonine-protein kinase Nek2 (Homo sapiens) (UniProt P51955). Briefly: Inhibition of full length recombinant human NEK2 assessed as residual activity at 10 uM using myelin basic protein as substrate incubated for 40 mins in presence of [gamma-33P]ATP at Km concentration by radiometric assay relative to control.
The target in data set [7] is Inositol hexakisphosphate kinase 3 (Homo sapiens, UniProt Q96PC2). Nature of the data set: Inhibition of IP6K3 (unknown origin) in presence of ATP at Km concentration by Cheng-Prusoff equation analysis. In outline: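 Purified IP6K isoforms run in the ADP-Glo Max kinase assay with 1 mM ATP. Measured IC50 values converted to Ki with the Cheng-Prusoff equation.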
Data set [8] deals with Mitogen-activated protein kinase kinase kinase 9 (Homo sapiens) (UniProt P80192). Briefly: Inhibition of recombinant human MLK1 (134 to 414 residues) assessed as residual activity at 10 uM using casein as substrate incubated for 40 mins in presence of [gamma-33P]ATP at Km concentration by radiometric assay relative to control.
For data set [9], the target named is Ephrin type-B receptor 4 (Homo sapiens) (UniProt P54760). Briefly: Inhibition of recombinant human EPHB4 (561 to end residues) assessed as residual activity at 10 uM using poly (Glu,Tyr) 4:1 as substrate incubated for 40 mins in presence of [gamma-33P]ATP at Km concentration by radiometric assay relative to control.
The species named for data set [10] is Homo sapiens. Nature of the data set: Inhibition of recombinant human PRAK 5 R291E mutant assessed as residual activity at 10 uM using KKLRRTLSVA as substrate incubated for 40 mins in presence of [gamma-33P]ATP at Km concentration by radiometric assay relative to control.
Data set [11] concerns the target Ribosomal protein S6 kinase alpha-4 (Homo sapiens) (UniProt O75676). Briefly: Inhibition of full length recombinant human MSK2 assessed as residual activity at 10 uM using GRPRTSSFAEGKK as substrate incubated for 40 mins in presence of [gamma-33P]ATP at Km concentration by radiometric assay relative to control.
Data set [12] addresses CDK7/Cyclin H/MNAT1 (Homo sapiens) (UniProt P51946+P50613+P51948). Briefly: Inhibition of human full length recombinant CDK7/cyclinH/MAT1 assessed as residual activity at 10 uM using peptide as substrate incubated for 40 mins in presence of [gamma-33P]ATP at Km concentration by radiometric assay relative to control. The data set is classed as protein-complex assay.
Data set [13] has as its target Vascular endothelial growth factor receptor 2 (Homo sapiens) (UniProt P35968). Nature of the data set: Inhibition of human recombinant KDR (790 to end residues) assessed as residual activity at 10 uM using myelin basic protein as substrate incubated for 40 mins in presence of [gamma-33P]ATP at Km concentration by radiometric assay relative to control.
Data set [14] addresses SRSF protein kinase 1 (Homo sapiens) (UniProt Q96SB4). Briefly: Inhibition of recombinant human SRPK1 (2 to end residues) assessed as residual activity at 10 uM using RSRSRSRSRSRSRSR as substrate incubated for 40 mins in presence of [gamma-33P]ATP at Km concentration by radiometric assay relative to control.
Data set [15] has as its target PI3-kinase p110-alpha/p85-alpha (Homo sapiens) (UniProt P27986+P42336). Nature of the data set: Inhibition of recombinant full length human PI3K p110alpha/p85alpha assessed as residual activity at 10 uM incubated for 40 mins using phosphatidylinositol-4,5 bisphosphate as substrate in presence of [gamma-33P]ATP at Km concentration by radiometric assay relative to control. The data set is classed as protein-complex assay.

Data set [16] addresses MAP kinase-interacting serine/threonine-protein kinase 2 (Homo sapiens) (UniProt Q9HBH9). Nature of the data set: Inhibition of full length recombinant human MNK2 assessed as residual activity at 10 uM using myelin basic protein as substrate incubated for 40 mins in presence of [gamma-33P]ATP at Km concentration by radiometric assay relative to control.
In data set [17] the target is CDK6/cyclin D3 (Homo sapiens) (UniProt P30281+Q00534). Briefly: Inhibition of human full length recombinant CDK6/cyclinD3 assessed as residual activity at 10 uM using Histone H1 as substrate incubated for 40 mins in presence of [gamma-33P]ATP at Km concentration by radiometric assay relative to control. The data set is classed as protein-complex assay.
The target in data set [18] is Inositol hexakisphosphate kinase 2 (Homo sapiens, UniProt Q9UHH9). Nature of the data set: Inhibition of IP6K2 (unknown origin) incubated for 30 mins using IP6 as substrate in presence of ATP by ADP-Glo reagent based luminescence assay. The method in brief:
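Luminescent ADP-Glo Max format adapted for IP6K, with purified enzyme and ATP at 1 mM, which is consumed as the kinase reaction proceeds. IC50 taken from the resulting inhibition data.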

The species named for data set [19] is Homo sapiens. Briefly: Selectivity ratio of Ki for IP6K3 (unknown origin) to Ki for IP6K1 (unknown origin). The method in brief:
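Purified IP6K1, IP6K2 and IP6K3 were each tested in an ADP-Glo Max luminescence assay optimized for IP6K, with 1 mM ATP consumed as the kinase reaction proceeds. IC50 values from each isoform were converted to Ki with the Cheng-Prusoff equation, and the Ki ratio versus IP6K1 was taken.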

Data set [20] has as its target Serine/threonine-protein kinase 10 (Homo sapiens) (UniProt O94804). Nature of the data set: Inhibition of human recombinant LOK (1 to 348 residues) assessed as residual activity at 10 uM using RLGRDKYKTLRQI as substrate incubated for 40 mins in presence of [gamma-33P]ATP at Km concentration by radiometric assay relative to control.
Data set [21] addresses Mitogen-activated protein kinase 14 (Homo sapiens) (UniProt Q16539). Briefly: Inhibition of recombinant full length human SAPK2alpha assessed as residual activity at 10 uM using myelin basic protein as substrate incubated for 40 mins in presence of [gamma-33P]ATP at Km concentration by radiometric assay relative to control.

Inositol hexakisphosphate kinase 2, sequence (Q9UHH9 whole entry): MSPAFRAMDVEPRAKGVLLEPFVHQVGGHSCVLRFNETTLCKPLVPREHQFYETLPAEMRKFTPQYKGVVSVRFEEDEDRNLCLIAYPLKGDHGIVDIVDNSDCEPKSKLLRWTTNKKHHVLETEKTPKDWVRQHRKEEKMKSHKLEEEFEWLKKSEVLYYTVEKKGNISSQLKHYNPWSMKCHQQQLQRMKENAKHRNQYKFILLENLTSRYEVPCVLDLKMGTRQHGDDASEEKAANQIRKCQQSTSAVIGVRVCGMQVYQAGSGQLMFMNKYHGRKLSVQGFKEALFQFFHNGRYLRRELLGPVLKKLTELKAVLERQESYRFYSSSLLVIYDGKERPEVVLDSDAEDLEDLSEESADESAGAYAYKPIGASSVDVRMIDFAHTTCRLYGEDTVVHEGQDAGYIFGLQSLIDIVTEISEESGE
MAP kinase-interacting serine/threonine-protein kinase 2 (Homo sapiens), sequence (Q9HBH9 whole entry, looked up): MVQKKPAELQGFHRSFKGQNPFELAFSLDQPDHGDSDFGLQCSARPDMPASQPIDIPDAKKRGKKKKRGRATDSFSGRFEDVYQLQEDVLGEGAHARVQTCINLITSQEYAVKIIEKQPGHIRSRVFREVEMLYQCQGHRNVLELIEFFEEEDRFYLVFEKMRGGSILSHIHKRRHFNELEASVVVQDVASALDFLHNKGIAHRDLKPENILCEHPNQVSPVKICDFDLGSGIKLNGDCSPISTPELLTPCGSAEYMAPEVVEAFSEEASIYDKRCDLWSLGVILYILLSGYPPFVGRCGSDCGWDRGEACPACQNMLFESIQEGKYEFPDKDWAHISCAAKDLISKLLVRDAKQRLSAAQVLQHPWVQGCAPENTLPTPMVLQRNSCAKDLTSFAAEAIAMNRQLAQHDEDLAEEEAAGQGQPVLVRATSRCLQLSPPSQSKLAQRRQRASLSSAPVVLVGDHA
Mitogen-activated protein kinase kinase kinase 9 (Homo sapiens), sequence (P80192 whole entry, looked up, the tested form may be a part): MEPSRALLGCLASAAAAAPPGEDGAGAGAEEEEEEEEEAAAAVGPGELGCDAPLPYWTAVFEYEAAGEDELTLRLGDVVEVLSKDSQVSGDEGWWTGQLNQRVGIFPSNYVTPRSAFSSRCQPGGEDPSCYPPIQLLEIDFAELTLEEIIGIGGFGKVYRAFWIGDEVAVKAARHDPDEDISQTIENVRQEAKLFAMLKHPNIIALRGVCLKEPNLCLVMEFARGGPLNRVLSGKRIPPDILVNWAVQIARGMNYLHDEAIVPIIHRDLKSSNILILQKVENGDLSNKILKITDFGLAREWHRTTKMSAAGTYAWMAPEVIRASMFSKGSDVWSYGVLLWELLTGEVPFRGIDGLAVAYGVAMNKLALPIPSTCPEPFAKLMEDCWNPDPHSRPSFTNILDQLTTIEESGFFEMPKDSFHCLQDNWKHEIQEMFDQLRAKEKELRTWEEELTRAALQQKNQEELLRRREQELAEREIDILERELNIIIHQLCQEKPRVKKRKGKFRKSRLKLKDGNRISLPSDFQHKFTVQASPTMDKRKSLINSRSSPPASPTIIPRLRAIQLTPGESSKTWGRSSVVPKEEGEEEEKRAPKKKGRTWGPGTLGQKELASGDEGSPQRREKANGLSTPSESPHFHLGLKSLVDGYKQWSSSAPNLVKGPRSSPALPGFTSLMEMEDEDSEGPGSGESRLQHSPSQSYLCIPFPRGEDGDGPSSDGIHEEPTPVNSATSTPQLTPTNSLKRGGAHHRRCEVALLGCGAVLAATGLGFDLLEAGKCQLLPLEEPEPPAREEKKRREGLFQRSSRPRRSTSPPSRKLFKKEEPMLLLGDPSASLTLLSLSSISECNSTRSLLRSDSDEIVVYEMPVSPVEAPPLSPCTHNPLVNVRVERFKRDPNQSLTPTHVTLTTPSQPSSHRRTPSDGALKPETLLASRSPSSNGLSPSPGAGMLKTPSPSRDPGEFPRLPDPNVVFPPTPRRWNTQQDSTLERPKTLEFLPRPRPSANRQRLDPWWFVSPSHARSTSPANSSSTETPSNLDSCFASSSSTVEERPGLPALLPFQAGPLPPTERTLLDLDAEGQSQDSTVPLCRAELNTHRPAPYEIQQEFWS
Vascular endothelial growth factor receptor 2 (Homo sapiens), sequence (P35968 whole entry): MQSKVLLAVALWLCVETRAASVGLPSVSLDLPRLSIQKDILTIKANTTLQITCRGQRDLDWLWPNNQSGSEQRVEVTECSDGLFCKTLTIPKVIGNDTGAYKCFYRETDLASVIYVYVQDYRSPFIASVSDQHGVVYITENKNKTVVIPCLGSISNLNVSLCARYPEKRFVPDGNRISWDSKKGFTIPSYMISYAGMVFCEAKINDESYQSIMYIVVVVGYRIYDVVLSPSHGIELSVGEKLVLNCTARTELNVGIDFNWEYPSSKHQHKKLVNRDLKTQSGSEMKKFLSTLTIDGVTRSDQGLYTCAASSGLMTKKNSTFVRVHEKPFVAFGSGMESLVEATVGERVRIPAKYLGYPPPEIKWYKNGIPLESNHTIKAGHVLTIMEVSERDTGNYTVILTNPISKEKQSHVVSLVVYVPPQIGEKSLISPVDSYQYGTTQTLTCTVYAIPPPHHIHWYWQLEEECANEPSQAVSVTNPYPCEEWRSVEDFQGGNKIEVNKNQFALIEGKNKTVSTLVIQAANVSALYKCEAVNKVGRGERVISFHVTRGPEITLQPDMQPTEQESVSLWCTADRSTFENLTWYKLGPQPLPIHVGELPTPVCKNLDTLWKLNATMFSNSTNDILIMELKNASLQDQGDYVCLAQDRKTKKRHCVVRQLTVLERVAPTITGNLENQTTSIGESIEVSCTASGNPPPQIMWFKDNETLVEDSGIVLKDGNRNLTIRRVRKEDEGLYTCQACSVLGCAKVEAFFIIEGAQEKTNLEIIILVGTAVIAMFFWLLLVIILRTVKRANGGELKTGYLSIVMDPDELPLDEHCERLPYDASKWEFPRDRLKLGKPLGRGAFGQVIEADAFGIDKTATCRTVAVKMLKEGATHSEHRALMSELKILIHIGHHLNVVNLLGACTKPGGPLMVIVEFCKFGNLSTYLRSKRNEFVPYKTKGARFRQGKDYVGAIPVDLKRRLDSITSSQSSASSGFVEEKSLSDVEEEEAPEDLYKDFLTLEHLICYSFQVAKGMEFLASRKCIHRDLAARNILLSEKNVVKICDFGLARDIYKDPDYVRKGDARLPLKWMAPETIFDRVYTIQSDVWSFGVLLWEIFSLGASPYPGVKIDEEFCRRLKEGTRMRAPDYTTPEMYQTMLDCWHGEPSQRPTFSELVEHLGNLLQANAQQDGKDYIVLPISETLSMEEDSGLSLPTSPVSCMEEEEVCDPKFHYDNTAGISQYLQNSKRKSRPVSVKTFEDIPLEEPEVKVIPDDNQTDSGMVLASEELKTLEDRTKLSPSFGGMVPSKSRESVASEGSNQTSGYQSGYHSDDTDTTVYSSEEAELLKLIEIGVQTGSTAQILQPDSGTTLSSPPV
Serine/threonine-protein kinase 10 (Homo sapiens), sequence (O94804 whole entry, looked up, the tested form may be a part): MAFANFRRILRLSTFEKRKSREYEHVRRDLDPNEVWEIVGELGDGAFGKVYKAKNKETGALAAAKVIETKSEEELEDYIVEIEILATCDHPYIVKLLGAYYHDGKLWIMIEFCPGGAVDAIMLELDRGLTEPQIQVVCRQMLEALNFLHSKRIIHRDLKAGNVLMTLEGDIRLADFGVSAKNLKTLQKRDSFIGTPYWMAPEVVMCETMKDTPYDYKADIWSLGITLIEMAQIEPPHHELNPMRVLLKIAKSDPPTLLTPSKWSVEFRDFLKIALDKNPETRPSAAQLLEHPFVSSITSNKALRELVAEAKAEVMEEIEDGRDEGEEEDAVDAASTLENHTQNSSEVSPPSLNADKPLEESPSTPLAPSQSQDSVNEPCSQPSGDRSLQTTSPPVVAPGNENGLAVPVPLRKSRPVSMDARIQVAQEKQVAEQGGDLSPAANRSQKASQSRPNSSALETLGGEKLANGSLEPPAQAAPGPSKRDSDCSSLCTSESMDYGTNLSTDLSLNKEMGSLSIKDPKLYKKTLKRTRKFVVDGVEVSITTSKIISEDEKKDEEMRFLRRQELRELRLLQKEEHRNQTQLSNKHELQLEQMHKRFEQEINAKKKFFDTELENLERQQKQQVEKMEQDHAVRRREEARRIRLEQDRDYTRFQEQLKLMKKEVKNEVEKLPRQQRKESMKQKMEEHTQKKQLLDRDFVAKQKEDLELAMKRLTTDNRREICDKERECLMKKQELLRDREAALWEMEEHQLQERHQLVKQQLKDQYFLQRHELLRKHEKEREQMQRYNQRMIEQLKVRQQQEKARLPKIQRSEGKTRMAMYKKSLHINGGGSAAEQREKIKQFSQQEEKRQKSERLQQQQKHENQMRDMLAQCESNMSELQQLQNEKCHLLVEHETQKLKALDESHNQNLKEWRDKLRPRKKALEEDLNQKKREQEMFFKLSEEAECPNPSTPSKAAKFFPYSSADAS
Inositol hexakisphosphate kinase 3, sequence (Q96PC2 whole entry, the tested form may be a part, canonical isoform): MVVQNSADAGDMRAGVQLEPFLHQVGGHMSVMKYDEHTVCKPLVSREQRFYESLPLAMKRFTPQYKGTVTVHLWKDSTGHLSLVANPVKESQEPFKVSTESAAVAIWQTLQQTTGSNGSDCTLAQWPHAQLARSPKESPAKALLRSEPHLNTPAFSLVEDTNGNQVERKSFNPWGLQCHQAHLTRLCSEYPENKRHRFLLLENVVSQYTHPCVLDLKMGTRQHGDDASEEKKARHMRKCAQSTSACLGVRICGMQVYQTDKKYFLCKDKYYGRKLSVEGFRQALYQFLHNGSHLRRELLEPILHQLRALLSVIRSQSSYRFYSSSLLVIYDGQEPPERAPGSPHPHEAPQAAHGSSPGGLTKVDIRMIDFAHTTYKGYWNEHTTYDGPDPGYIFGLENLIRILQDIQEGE

On to `COc1ccc2c(CCNc3nc(NCc4ccc(=O)[nH]c4)c4nc[nH]c4n3)c[nH]c2c1`, for which the Activity stood at 94% in data set [1]; 83% in data set [2]; 95% in data set [3]; 72% in data set [4]; 87% in data set [6]; 24% in data set [8]. Moreover, the Activity in data set [9] was 69%; in data set [10], 87%; in data set [11] it was 96%; in [12], 48%; in data set [13], 60%; in [14], 91%. The Activity was determined as 99% in data set [15]; 76% in data set [16]; 82% in [17]; 97% in [20]; 92% in data set [21]. The t1/2 in data set [5] is listed as 42 min. Further, the pKi in data set [7] is 5.02. The negative logarithm of the IC50 (pIC50) in [18] is 4.70. Also, in [19], the Ratio Ki is 48.1.
